Measured values from ChEMBL document CHEMBL2057186, “Application of the bicyclo[1.1.1]pentane motif as a nonclassical phenyl ring bioisostere in the design of a potent and orally active γ-secretase inhibitor” (J Med Chem, 2012).
In brackets after ≈: the same amount, converted by molar mass.

How the values were obtained:
Cytochrome P450 2C19 = Cytochrome P450 2C19 (Homo sapiens, UniProt P33261); test: Inhibition of CYP2C19 in human liver microsomes using (S)-mephenytoin as substrate; format: ADME, Microsome
Sequence of Cytochrome P450 2C19 (P33261 whole entry): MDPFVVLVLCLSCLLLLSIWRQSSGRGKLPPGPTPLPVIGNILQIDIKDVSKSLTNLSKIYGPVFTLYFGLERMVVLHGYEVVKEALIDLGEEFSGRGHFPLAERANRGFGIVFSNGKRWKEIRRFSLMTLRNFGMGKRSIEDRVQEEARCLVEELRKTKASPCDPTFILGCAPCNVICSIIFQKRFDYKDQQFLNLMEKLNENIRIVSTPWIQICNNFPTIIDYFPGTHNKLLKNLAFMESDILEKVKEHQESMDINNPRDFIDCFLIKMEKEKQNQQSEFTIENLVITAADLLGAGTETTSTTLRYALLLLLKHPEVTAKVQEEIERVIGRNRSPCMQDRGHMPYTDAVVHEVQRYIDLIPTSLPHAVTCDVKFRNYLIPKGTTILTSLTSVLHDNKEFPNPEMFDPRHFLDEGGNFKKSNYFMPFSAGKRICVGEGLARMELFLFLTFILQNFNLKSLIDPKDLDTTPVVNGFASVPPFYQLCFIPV

[1] = Fraction unbound in 129/sve mouse brain at 30 mg/kg, po administered as single dose; format: ADME, organism-based; parameters: dose 30 mg/kg, route oral
[2] = AUC (0 to 24 hrs) in Sprague-Dawley rat at 5 mg/kg, po; format: ADME, organism-based; parameters: time < 24 hr, dose 5 mg/kg, route oral; conditions: plasma
Method in brief: (§1)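 Single-dose PK in female rats; iv at 1 mg/kg (2 mL/kg, 0.5 mg/mL) and po at 5 mg/kg (10 mL/kg, 0.5 mg/mL), both formulated in 40% (w/v) hydroxypropyl-β-cyclodextrin.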

[3] = Cmax in 129/sve mouse cerebrospinal fluid at 30 mg/kg, po administered as single dose by LC-MS/MS analysis; format: ADME, organism-based; parameters: dose 30 mg/kg, route oral
Method in brief: (§2)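 Single-dose oral PK in wild-type male 129/sve mice. Formulation was 98% (v/v) Phosal 50 PG with 2% Tween 80. Compound was measured in plasma, brain and CSF. Values are means ± standard deviations (n = 4 or 5).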

Mus musculus [4] = test: Antialzheimer activity in 129/sve mouse assessed as reduction in amyloid beta42 level in brain at 30 mg/kg, po administered as single dose measured at 5 hrs by ELISA relative to vehicle treated control; format: functional; parameters: scale not given: the % may be the effect or the level left
Method in brief: (§3)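 Wild-type male 129/sve mice received a single oral dose in Phosal 50 PG/Tween 80 vehicle. Aβ40 was measured in brain, CSF and plasma and Aβ42 in brain over a time course. Levels are expressed as % of vehicle-treated animals. Values are mean ± SEM, n = 5 or 8 per time point.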

[5] = Kinetic solubility of the solubility of the compound at pH 6.5; format: physicochemical; conditions: buffer, read-out: Kinetic_solubility
Method in brief: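 Kinetic solubility was measured in aqueous buffer at pH 6.5.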

[6] = Tmax in 129/sve mouse cerebrospinal fluid at 30 mg/kg, po administered as single dose by LC-MS/MS analysis; format: ADME, organism-based; parameters: dose 30 mg/kg, route oral; method in brief: as §2
[7] = Thermodynamic solubility of the compound at pH 7.4; format: physicochemical; conditions: buffer, read-out: Therm_solubility
Method in brief: (§4)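 Thermodynamic solubility was measured in aqueous buffer at pH 6.5 and at pH 7.4.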

[8] = Cmax in 129/sve mouse brain at 30 mg/kg, po administered as single dose by LC-MS/MS analysis; format: ADME, organism-based; parameters: dose 30 mg/kg, route oral; method in brief: as §2
[9] = Ratio of fraction unbound in brain to fraction unbound in plasma in Sprague-Dawley rat; format: ADME
[10] = AUC (last) in 129/sve mouse plasma at 30 mg/kg, po administered as single dose by LC-MS/MS analysis; format: ADME, organism-based; parameters: dose 30 mg/kg, route oral, time 0 - last
Method in brief: (§5)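 Wild-type male 129/sve mice received a single oral dose in 98% (v/v) Phosal 50 PG / 2% Tween 80. Drug was measured in plasma, brain and CSF. Study was nonserial, so AUC came from mean matrix concentrations at each time point. Values are mean ± SD (n = 4 or 5).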

[11] = Thermodynamic solubility of the compound at pH 6.5; format: physicochemical; conditions: buffer, read-out: Therm_solubility; method in brief: as §4
Liver microsomes = test: Drug metabolism in human liver microsomes assessed as GSH/GSH-EE adduct formation after 60 mins by LC/MS/MS analysis; format: ADME, Microsome; conditions: 1 h
[12] = Apparent permeability from apical to basal side of dog RRCK cells; format: ADME, cell-based, Canis lupus familiaris, MDCKII-LE; conditions: MDCK
Method in brief: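 Absorptive (A to B) permeability was measured in RRCK cells, a Madin–Darby canine kidney subline isolated for low transporter activity. It estimates intrinsic passive permeability.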

[13] = Fraction unbound in 129/sve mouse plasma at 30 mg/kg, po administered as single dose; format: ADME, organism-based; parameters: dose 30 mg/kg, route oral
[14] = Tmax in 129/sve mouse brain at 30 mg/kg, po administered as single dose by LC-MS/MS analysis; format: ADME, organism-based; parameters: dose 30 mg/kg, route oral; method in brief: as §2
[15] = Plasma clearance in Sprague-Dawley rat at 1 mg/kg, iv; format: ADME, organism-based; parameters: dose 1 mg/kg, route intravenous
Method in brief: (§6)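 Female rats were dosed once, 1 mg/kg iv (2 mL/kg, 0.5 mg/mL) or 5 mg/kg po (10 mL/kg, 0.5 mg/mL). Vehicle was 40% (w/v) hydroxypropyl-β-cyclodextrin. Plasma was sampled to 24 h. Values are means ± SEM (n = 3).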

[16] = Half life in Sprague-Dawley rat at 1 mg/kg, iv; format: ADME, organism-based; parameters: dose 1 mg/kg, route intravenous; conditions: in vivo; method in brief: as §6
Cytochrome P450 1A2 = biological target: T1, Cytochrome P450 1A2 (Homo sapiens, UniProt P05177); test: Inhibition of CYP1A2 in human liver microsomes using tacrine as substrate; format: ADME, Microsome
T1 sequence (P05177 whole entry): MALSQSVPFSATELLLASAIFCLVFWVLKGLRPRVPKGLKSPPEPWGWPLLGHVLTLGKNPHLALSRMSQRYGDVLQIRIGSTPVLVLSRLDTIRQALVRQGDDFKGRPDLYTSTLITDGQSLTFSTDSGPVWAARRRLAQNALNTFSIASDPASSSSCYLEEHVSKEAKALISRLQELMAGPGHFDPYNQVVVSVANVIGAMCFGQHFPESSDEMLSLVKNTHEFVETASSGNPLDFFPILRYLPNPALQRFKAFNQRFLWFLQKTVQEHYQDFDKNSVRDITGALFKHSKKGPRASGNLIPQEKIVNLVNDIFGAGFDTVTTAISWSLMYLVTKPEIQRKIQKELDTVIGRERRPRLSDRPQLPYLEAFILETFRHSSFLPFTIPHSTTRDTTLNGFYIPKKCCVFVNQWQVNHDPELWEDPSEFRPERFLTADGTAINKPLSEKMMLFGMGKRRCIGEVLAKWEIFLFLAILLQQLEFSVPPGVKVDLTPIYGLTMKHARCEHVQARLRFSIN

Cytochrome P450 3A4 = Cytochrome P450 3A4 (Homo sapiens, UniProt P08684); test: Inhibition of CYP3A4 in human liver microsomes using midazolam as substrate; format: ADME, Microsome
Sequence of Cytochrome P450 3A4 (P08684 whole entry): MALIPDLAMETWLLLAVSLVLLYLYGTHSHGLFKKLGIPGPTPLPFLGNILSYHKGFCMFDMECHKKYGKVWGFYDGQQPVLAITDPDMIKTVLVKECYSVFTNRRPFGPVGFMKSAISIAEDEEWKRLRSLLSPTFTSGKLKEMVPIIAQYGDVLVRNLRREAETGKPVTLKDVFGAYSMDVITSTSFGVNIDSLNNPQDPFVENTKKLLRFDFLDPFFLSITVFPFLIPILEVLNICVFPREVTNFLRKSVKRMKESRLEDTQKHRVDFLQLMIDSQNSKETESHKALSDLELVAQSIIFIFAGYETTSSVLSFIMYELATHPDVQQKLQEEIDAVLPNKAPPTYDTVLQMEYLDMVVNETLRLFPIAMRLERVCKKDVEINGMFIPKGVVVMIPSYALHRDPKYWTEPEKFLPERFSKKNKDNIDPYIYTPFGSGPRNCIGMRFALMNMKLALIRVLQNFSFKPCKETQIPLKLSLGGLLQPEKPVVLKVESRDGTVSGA

[17] = AUC (0 to 24 hrs) in Sprague-Dawley rat at 1 mg/kg, iv; format: ADME, organism-based; parameters: time < 24 hr, dose 1 mg/kg, route intravenous; conditions: plasma; method in brief: as §1
[18] = AUC (last) in 129/sve mouse brain at 30 mg/kg, po administered as single dose by LC-MS/MS analysis; format: ADME, organism-based; parameters: time 0 - last, dose 30 mg/kg, route oral; method in brief: as §5
[19] = Ratio of unbound fraction in brain to unbound fraction in plasma in 129/sve mouse at 30 mg/kg, po administered as single dose by LC-MS/MS analysis; format: ADME, organism-based; parameters: dose 30 mg/kg, route oral; conditions: in vivo
Method in brief: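 Single oral dose of 30 mg/kg in wild-type male 129/sve mice, formulated in 98% (v/v) Phosal 50 PG with 2% Tween 80. Brain, CSF and plasma were sampled nonserially over time, and AUC was taken from mean matrix concentrations. Brain availability = (f_u,brain × [brain]) / (f_u,plasma × [plasma]), with n = 4–5 per group.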

Mus musculus [20] = test: Antialzheimer activity in 129/sve mouse assessed as reduction in amyloid beta40 level in plasma at 30 mg/kg, po administered as single dose measured at 1 hr by ELISA relative to vehicle treated control; format: functional; parameters: scale not given: the % may be the effect or the level left; method in brief: as §3
[21] = AUC (last) in 129/sve mouse cerebrospinal fluid at 30 mg/kg, po administered as single dose by LC-MS/MS analysis; format: ADME, organism-based; parameters: time 0 - last, dose 30 mg/kg, route oral; method in brief: as §5
Mus musculus [22] = test: Antialzheimer activity in 129/sve mouse assessed as reduction in amyloid beta40 level in brain at 30 mg/kg, po administered as single dose measured at 5 hrs by ELISA relative to vehicle treated control; format: functional; parameters: scale not given: the % may be the effect or the level left; method in brief: as §3
[23] = Tmax in 129/sve mouse plasma at 30 mg/kg, po administered as single dose by LC-MS/MS analysis; format: ADME, organism-based; parameters: dose 30 mg/kg, route oral; method in brief: as §2

inhibition (INH) (Cytochrome P450 2C19): Not Active | fraction unbound [1]: 0.026 | AUC(0-t) at 24 h [2]: 19.4 µM·h | Cmax [3]: 0.053 µM | solubility kinetic [5]: 216 µM (≈ 106 µg/mL) | Tmax [6]: 1 h | solubility thermodynamic [7]: 29.4 µM (≈ 14.5 µg/mL) | Cmax [8]: 5.6 µM | Ratio [9]: 0.34 | AUC(0-t) [10]: 14.3 µM·h | solubility thermodynamic [11]: 19.7 µM (≈ 9.71 µg/mL) | Drug metabolism (Liver microsomes): Not Active | Papp A→B [12]: 193 nm/s | fraction unbound [13]: 0.0354 | Tmax [14]: 1 h | clearance [15]: 0.798 L/h/kg | half-life [16]: 2.18 h | inhibition (INH) (Cytochrome P450 1A2): Not Active | inhibition (INH) (Cytochrome P450 3A4): Not Active | AUC(0-t) at 24 h [17]: 2.54 µM·h | AUC(0-t) [18]: 12 µM·h | Ratio [19]: 0.62 | AUC(0-t) [21]: 0.118 µM·h | Tmax [23]: 1 h
Structure (SMILES): NC(=O)[C@@H](CCC(F)(F)F)N(CC12CC(c3ncon3)(C1)C2)S(=O)(=O)c1ccc(Cl)cc1
Activity (Mus musculus [4]): 31% | Activity (Mus musculus [20]): 59% | Activity (Mus musculus [22]): 64%
